Experimental data taken from publication PMC12079426 (RSC Advances, 2025).
Several values for one entry are separate records, joined by “and”; a condition that tells them apart may be missing. Equal entries are not always repeated.

Columns and labels:
Assay type in all cases: in vivo
female Swiss albino mice [1] = assay: Forced Swim Test; conditions: percentage decrease in duration of immobility compared to disease control
Procedure, shortened: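 Female Swiss albino mice (20–23 g) were dosed 30 min before testing: saline 10 mL/kg (control), fluoxetine 10 mg/kg (standard), or test compound 100 mg/kg. Two 10-min swim sessions ran 24 h apart (pre-test, then test). Water was at 23 ± 1 °C, deep enough that hind legs could not touch bottom, and changed after each trial. Immobility duration reported as mean ± SEM.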

female Swiss albino mice [2] = assay: Acute oral toxicity study; conditions: individual mice; for Body weight Day 0: pre-administration fasting weight
Procedure, shortened: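 Female Swiss albino mice (20–23 g) kept at 22 ± 3 °C, 50–65% humidity, 12 h light/dark. OECD 423 stepwise design, three mice per step: 300 mg/kg, then 2000 mg/kg. Test compound was given in distilled water by oral intubation needle. Feed was withheld 3–4 h before and 2 h after dosing. Fasting weight was taken pre-dose, then on days 7 and 14.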

female Swiss albino mice [3] = assay: Tail Suspension Test; conditions: percentage decrease in duration of immobility compared to disease control
Procedure, shortened: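 Female Swiss albino mice (20–23 g) received standard or test compound 30 min before testing. Each mouse was hung by the tail from a hook in a three-sided chamber, 50 cm above the surface. Total immobility was recorded over a 10-min session and reported as mean ± SEM.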

How did the “DID (%) Forced swim test” value (female Swiss albino mice [1]) turn out when `Cc1nn(-c2ccccc2)c(N2CCCCC2)c1/C=C/C(=O)c1ccc(-n2c3ccccc3c3ccccc32)cc1` [13a, (E)-1-(4-(9H-Carbazol-9-yl)phenyl)-3-(3-methyl-1-phenyl-5-(piperidin-1-yl)-1H-pyrazol-4-yl)prop-2-en-1-one] was run?
The value was 24.92%.

And the “Body weight Day 7” value (female Swiss albino mice [2]; Step I 300 mg kg^−1 oral)?
The value was 28 g and 26.5 g and 29 g.

What about the “Body weight Day 14” value (female Swiss albino mice [2]; Step I 300 mg kg^−1 oral) of the same compound?
Its value is 32 g and 33 g and 34.5 g.

What about the “Body weight Day 0” value (female Swiss albino mice [2]; Step I 300 mg kg^−1 oral) of the same compound?
The value was 22.5 g and 21.5 g and 25 g.

What about the “Body weight Day 7” value (female Swiss albino mice [2]; Step II 2000 mg kg^−1 oral) of the same compound?
The value was 29.5 g and 29 g and 30 g.

And the “Body weight Day 14” value (female Swiss albino mice [2]; Step II 2000 mg kg^−1 oral)?
The value was 33 g and 32.5 g and 35 g.

And the “Body weight Day 0” value (female Swiss albino mice [2]; Step II 2000 mg kg^−1 oral)?
The value was 24 g and 23.5 g.

And the “DID (%) Tail suspension test” value (female Swiss albino mice [3])?
The value was 5.74%.

For `Cc1nn(-c2ccccc2)c(N2CCOCC2)c1/C=C/C(=O)c1ccc(-n2c3ccccc3c3ccccc32)cc1` [13b, (E)-1-(4-(9H-Carbazol-9-yl)phenyl)-3-(3-methyl-5-morpholino-1-phenyl-1H-pyrazol-4-yl)prop-2-en-1-one], which “DID (%) Forced swim test” value (female Swiss albino mice [1]) is on record?
The value was 23.47%.

What about the “Body weight Day 7” value (female Swiss albino mice [2]; Step I 300 mg kg^−1 oral) of the same compound?
The value was 26.5 g and 29 g and 29.5 g.

And the “Body weight Day 14” value (female Swiss albino mice [2]; Step I 300 mg kg^−1 oral)?
The value was 32.5 g and 36 g and 34.5 g.

What about the “Body weight Day 0” value (female Swiss albino mice [2]; Step I 300 mg kg^−1 oral) of the same compound?
The value was 23.5 g and 24 g.

And the “Body weight Day 7” value (female Swiss albino mice [2]; Step II 2000 mg kg^−1 oral)?
The value was 27.5 g and 30.5 g and 27 g.

What about the “Body weight Day 14” value (female Swiss albino mice [2]; Step II 2000 mg kg^−1 oral) of the same compound?
The value was 32 g and 34.5 g.

What about the “Body weight Day 0” value (female Swiss albino mice [2]; Step II 2000 mg kg^−1 oral) of the same compound?
The value was 23 g and 24.5 g and 21.5 g.

What about the “DID (%) Tail suspension test” value (female Swiss albino mice [3]) of the same compound?
The value was 11.30%.

How did the “DID (%) Forced swim test” value (female Swiss albino mice [1]) turn out when `Cc1nn(-c2ccccc2)c(-n2nnc3ccccc32)c1/C=C/C(=O)c1ccc(-n2c3ccccc3c3ccccc32)cc1` [13c, (E)-3-(5-(1H-Benzo[d][1,2,3]triazol-1-yl)-3-methyl-1-phenyl-1H-pyrazol-4-yl)-1-(4-(9H-carbazol-9-yl)phenyl)prop-2-en-1-one] was run?
Its value is 35.63%.

What about the “Body weight Day 7” value (female Swiss albino mice [2]; Step I 300 mg kg^−1 oral) of the same compound?
The value was 26.5 g.

And the “Body weight Day 14” value (female Swiss albino mice [2]; Step I 300 mg kg^−1 oral)?
Its value is 31 g and 30 g.

And the “Body weight Day 0” value (female Swiss albino mice [2]; Step I 300 mg kg^−1 oral)?
The value was 22.5 g and 23.5 g and 21.5 g.

What about the “Body weight Day 7” value (female Swiss albino mice [2]; Step II 2000 mg kg^−1 oral) of the same compound?
The value was 28 g and 28.5 g and 29.5 g.

What about the “Body weight Day 14” value (female Swiss albino mice [2]; Step II 2000 mg kg^−1 oral) of the same compound?
The value was 33.5 g and 34.5 g.

What about the “Body weight Day 0” value (female Swiss albino mice [2]; Step II 2000 mg kg^−1 oral) of the same compound?
Its value is 22 g and 23.5 g.

What about the “DID (%) Tail suspension test” value (female Swiss albino mice [3]) of the same compound?
The value was 34.67%.

How did the “DID (%) Tail suspension test” value (female Swiss albino mice [3]) turn out when `COc1c(/C=C/C(=O)c2ccc(-n3c4ccccc4c4ccccc43)cc2)c(C)nn1-c1ccccc1` [13d, (E)-1-(4-(9H-Carbazol-9-yl)phenyl)-3-(5-methoxy-3-methyl-1-phenyl-1H-pyrazol-4-yl)prop-2-en-1-one] was run?
The value was 8.55%.

What does the source list for `Cc1nn(-c2ccccc2)c(N2CCCCC2)c1/C=C/C(=O)c1ccc(-n2ccc3ccccc32)cc1` [14a, (E)-1-(4-(1H-Indol-1-yl)phenyl)-3-(3-methyl-1-phenyl-5-(piperidin-1-yl)-1H-pyrazol-4-yl)prop-2-en-1-one]?
DID (%) Forced swim test (female Swiss albino mice [1]): 16.61%; DID (%) Tail suspension test (female Swiss albino mice [3]): 2.58%

How did the “DID (%) Forced swim test” value (female Swiss albino mice [1]) turn out when `Cc1nn(-c2ccccc2)c(N2CCOCC2)c1/C=C/C(=O)c1ccc(-n2ccc3ccccc32)cc1` [14b, (E)-1-(4-(1H-Indol-1-yl)phenyl)-3-(3-methyl-5-morpholino-1-phenyl-1H-pyrazol-4-yl)prop-2-en-1-one] was run?
The value was 2.22%.

And the “DID (%) Tail suspension test” value (female Swiss albino mice [3])?
The value was 1.92%.

What does the source list for `Cc1nn(-c2ccccc2)c(-n2nnc3ccccc32)c1/C=C/C(=O)c1ccc(-n2ccc3ccccc32)cc1` [14c, (E)-3-(5-(1H-Benzo[d][1,2,3]triazol-1-yl)-3-methyl-1-phenyl-1H-pyrazol-4-yl)-1-(4-(1H-indol-1-yl)phenyl)prop-2-en-1-one]?
DID (%) Forced swim test (female Swiss albino mice [1]): 17.90%; DID (%) Tail suspension test (female Swiss albino mice [3]): 9.60%

Which “DID (%) Forced swim test” value (female Swiss albino mice [1]) does the source give for `COc1c(/C=C/C(=O)c2ccc(-n3ccc4ccccc43)cc2)c(C)nn1-c1ccccc1` [14d, (E)-1-(4-(1H-Indol-1-yl)phenyl)-3-(5-methoxy-3-methyl-1-phenyl-1H-pyrazol-4-yl)prop-2-en-1-one] here?
Its value is 13.62%.

And the “DID (%) Tail suspension test” value (female Swiss albino mice [3])?
The value was 5.57%.

For `Cc1nn(-c2ccccc2)c(N2CCCCC2)c1/C=C/C(=O)c1ccc(-n2cccc2)cc1` [15a, (E)-1-(4-(1H-Pyrrol-1-yl)phenyl)-3-(3-methyl-1-phenyl-5-(piperidin-1-yl)-1H-pyrazol-4-yl)prop-2-en-1-one], which “DID (%) Forced swim test” value (female Swiss albino mice [1]) is on record?
Its value is 6.55%.

And the “DID (%) Tail suspension test” value (female Swiss albino mice [3])?
The value was 4.50%.

`Cc1nn(-c2ccccc2)c(N2CCOCC2)c1/C=C/C(=O)c1ccc(-n2cccc2)cc1` [15b, (E)-1-(4-(1H-Pyrrol-1-yl)phenyl)-3-(3-methyl-5-morpholino-1-phenyl-1H-pyrazol-4-yl)prop-2-en-1-one] was tested. Which “DID (%) Forced swim test” value (female Swiss albino mice [1]) did it give?
The value was 11.56%.

And the “DID (%) Tail suspension test” value (female Swiss albino mice [3])?
Its value is 5.74%.

How did the “DID (%) Forced swim test” value (female Swiss albino mice [1]) turn out when `Cc1nn(-c2ccccc2)c(-n2nnc3ccccc32)c1/C=C/C(=O)c1ccc(-n2cccc2)cc1` [15c, (E)-3-(5-(1H-Benzo[d][1,2,3]triazol-1-yl)-3-methyl-1-phenyl-1H-pyrazol-4-yl)-1-(4-(1H-pyrrol-1-yl)phenyl)prop-2-en-1-one] was run?
The value was 22.99%.

And the “DID (%) Tail suspension test” value (female Swiss albino mice [3])?
The value was 14.60%.

What does the source list for `COc1c(/C=C/C(=O)c2ccc(-n3cccc3)cc2)c(C)nn1-c1ccccc1` [15d, (E)-1-(4-(1H-Pyrrol-1-yl)phenyl)-3-(5-methoxy-3-methyl-1-phenyl-1H-pyrazol-4-yl)prop-2-en-1-one]?
DID (%) Forced swim test (female Swiss albino mice [1]): 22.53%; DID (%) Tail suspension test (female Swiss albino mice [3]): 16.24%

Which results are given for `CNCCC(Oc1ccc(C(F)(F)F)cc1)c1ccccc1` (stereo not shown) [Fluoxetine, reference compound]?
DID (%) Forced swim test (female Swiss albino mice [1]): 56.17%; DID (%) Tail suspension test (female Swiss albino mice [3]): 59.67%
